In the library only some 6.4% were active in any assay of this set; here they are far more common.
WT yeast gro inh = growth inhibition of WT yeast, mitochondrial fusion screen | mitochondrial fusion phenotypic screen, WT strain | inhibition, % at 10 µM | actives 2.1% (n = 190,000); in the data active means inhibition above about 58%; tested in S. cerevisiae
CHOP inh = CHOP inhibition in unfolded protein response; inhibition, % at 10 µM; AID 2732; CHO-K1 CHOP-promoter luciferase, tunicamycin-induced, 15-18 h; actives 3.8% (n = 220,000);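 active means compounds that reduced the stress-induced luciferase reporter signal by more than about 70% of percent inhibition, limit read from the data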;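 further: 0% = tunicamycin plus vehicle and 100% = wells without tunicamycin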
TbMetRS inhib = blocks T. brucei methionyl-tRNA synthetase activity; purified T. brucei MetRS, ATP depletion, Kinase-Glo luminescence; AID 624268; inhibition, % at 11.9 µM; actives 0.4% (n = 360,000);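 active means inhibition above a per-plate cutoff of the control wells' mean inhibition plus 3 SD, cut at about 5.5% in these data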;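 further: 0% = DMSO wells median and 100% = median of wells with control inhibitor compound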
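Measured by: Kinase-Glo luciferase luminescence reporting remaining unconsumed ATP. Material: purified T. brucei MetRS enzyme. Doses: 11.9 µM compound single dose, 0.9% DMSO. Medium: HEPES buffer containing pyrophosphatase, BSA, spermine, DTT. Times: 15 min preincubation, 2 h reaction, all 25 °C. Reagent: methionine, ATP and bulk E. coli tRNA.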
EBV gp42 block = inhibitors of Epstein-Barr virus glycoprotein 42 | Fluorescence polarization binding assay, mP read-out | inhibition, % (tested at 21.74 µM) | AID 1085 | actives 0.42% (n = 220,000) | Q1HVG2; in the data active means inhibition above about 50%
Target sequence (Q1HVG2 whole entry, looked up): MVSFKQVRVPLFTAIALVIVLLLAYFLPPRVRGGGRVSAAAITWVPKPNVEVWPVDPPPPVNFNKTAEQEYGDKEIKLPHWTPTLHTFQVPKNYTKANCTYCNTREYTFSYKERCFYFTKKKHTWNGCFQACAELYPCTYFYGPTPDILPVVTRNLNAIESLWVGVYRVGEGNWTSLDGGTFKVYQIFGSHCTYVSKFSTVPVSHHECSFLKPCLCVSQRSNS
NR3A LBD binder = NR3A (human) ligand-binding domain modulation. AID 1259313. NR3A LBD differential scanning fluorimetry, Tm shift; 0% = protein alone, 100% = glycine-bound protein. Tm shift relative to glycine control, % at 25 µM. actives 2.5% (n = 340,000);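 active means melting temperature shift of at least 10% of the positive control shift, at one fixed dose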
MPTP block = blocks calcium-induced mitochondrial swelling | actives 1.4% (n = 360,000) | inhibition, % at 10 µM | isolated mouse mitochondria, Ca2+ swelling absorbance, 30 min | AID 602449;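 active means inhibition of 50% or more, scaled per plate between neutral and stimulator controls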;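 further: 0% = DMSO wells given calcium and 100% = 1 mM EGTA wells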
An asterisk follows results filed as active; · = no result shown.

SMILES	WT yeast gro inh	CHOP inh	TbMetRS inhib	EBV gp42 block	NR3A LBD binder	MPTP block
Cc1c2cnn(CC(=O)Nc3c(F)c(F)cc(F)c3F)c(=O)c2c(C)n1Cc1ccc(F)cc1	-3	79*	·	1	·	·
COc1ccccc1NC(=O)COc1ccc(/C=N/NC(=O)c2cccnc2)cc1	·	·	0	·	-9	1
CCOC(=O)N1CCN(CC(O)COCCC23CC4CC(CC(C4)C2)C3)CC1 (stereo not given)	60*	9	-1	-9	0	0
N#Cc1nc(Cc2cccc3ccccc23)oc1NCc1ccc(F)cc1	71*	71*	-1	-12	-5	3
CN(/N=C/c1ccc(O)cc1O)c1nc(-c2ccccc2)cc(-c2ccccc2)n1	-9	54	0	-15	22*	8
COc1cc(Cl)cc(C(c2c(C(=O)O)[nH]c3ccccc23)c2c(C(=O)O)[nH]c3ccccc23)c1O	·	·	1	·	22*	-3
c1ccc(CCCNc2ncnc3nc[nH]c23)cc1	-10	17	0	-18	0	-2
CC(C)Cn1c(N)c(C(=O)COC(=O)c2cc(C(F)(F)F)nc3c(C(F)(F)F)cccc23)c(=O)n(C)c1=O	61*	39	·	-25	·	·
Clc1cccc(Cc2nn[nH]n2)c1	2	11	0	-5	0	-1
CCC(CC)C(=O)Oc1c(Sc2ccccc2[N+](=O)[O-])c(C)nn1C(C)(C)C	-2	41	-1	-16	0	1
C=CCc1cc(/C=N/NC(=O)CSc2nnc(CCCc3ccc(OC)cc3)o2)cc(OC)c1O	13	78*	-1	-22	-2	3
COc1ccccc1C(=O)Nc1nc(-c2ccc(S(=O)(=O)N3CCOCC3)cc2)cs1	11	92*	0	-6	-2	5
CC(C)NC(=S)N/N=C1\CCCCc2ccccc21	65	-22	-1	-8	-1	0
O=C(Nc1cnn(Cc2ccc(Cl)cc2Cl)c1)c1cc(-c2cccs2)on1	5	58	-2	-12	-3	1
Cc1cc(C)c(NC2=NCC(=O)N2C2CCCCC2)c(C)c1	68*	32	0	0	-4	1
COc1cc(CCC(=O)NCc2ccc(F)cc2)cc(OC)c1OC	·	·	-1	·	2	0
Nc1ccc(Sc2cnn(-c3ccccc3)c(=O)c2Cl)cc1	-3	61	0	-18	-3	8
O=C(CN1C(=O)c2ccccc2S1(=O)=O)N1CCN(Cc2ccc3c(c2)OCO3)CC1	4	43	-1	12	-1	1
O/N=C/c1ccccc1OCc1ccccc1F	-4	-16	1	-13	-1	1
COc1ccc(-n2c(-c3ccc(Br)cc3)nc(=S)c3c2CCCC3)cc1	63*	40	0	-14	-2	-2
O=C(O)CC(NC(=O)COc1ccc(Cl)cc1Cl)C(=O)O (stereo not given)	-4	5	0	-8	1	5
COc1cccc(Nc2nc(-c3ccccc3O)nc3ccccc23)c1	·	·	-2	·	32*	4
CC(C)C[C@H]1CNC(=S)N1C[C@H]1CCCN1C[C@H](CC(C)C)N1C[C@H](Cc2ccccc2)N(CCc2ccccc2)C1=S	·	·	0	·	·	5
Cc1ccc(NC(=O)Nc2cccnc2)cc1Cl	·	·	-1	·	31*	6
CC(C)CCNC(=O)CCCn1c(=O)[nH]c2ccc(Br)cc2c1=O	4	22	1	3	-4	-2
SMILES	WT yeast gro inh	CHOP inh	TbMetRS inhib	EBV gp42 block	NR3A LBD binder	MPTP block
COc1ccccc1C(=O)Nc1sc2c(c1C#N)CCC2	·	·	0	·	5	0
CCOc1ccc(/C=N/NC(=O)c2ccccc2NC(=O)c2ccc(OC)cc2)cc1	45	32	-2	-5	15*	1
Cc1cccc(C)c1NC(=O)CSc1nc(-c2ccco2)cc(C(F)(F)F)n1	-8	85*	1	-11	-1	1
Cc1cc(N=Cc2cc(Cl)ccc2O)no1	58*	25	-1	-17	-1	0
Cn1c2c(c(=O)n(C)c1=O)CN(CC1CCCO1)CN2 (stereo not given)	-4	73*	0	4	2	0
COc1ccc(C(=O)N/N=C/c2c[nH]c3ccccc23)cc1	·	·	0	·	37*	-1
Nc1nc(CN2CCN(Cc3ccccc3)CC2)nc(N2CCCc3ccccc32)n1	15	0	-1	-6	-4	0
S=c1[nH]nc(-c2ccccc2)n1/N=C/c1ccc(-c2ccccc2Cl)o1	58*	-24	-1	7	8	9
CCCC1=C(C(=O)OCC)C(c2ccc(NC(C)=O)cc2)NC(=O)N1 (stereo not given)	61*	-4	-1	-2	0	1
O=C(CCC(=O)Nc1ccc(F)cc1)N/N=C/c1ccc(Br)cc1	·	·	1	·	-6	0
